This passage reports Activity, IC50 and inhibition results from ChEMBL document CHEMBL3868636, “New glutathione peroxidase mimetics-Insights into antioxidant and cytotoxic activity” (Bioorg Med Chem, 2017).

Series [1] is described as follows: Antioxidant activity assessed as H2O2 scavenging by measuring remaining dithiothreitol level after 15 mins at 0.1 equivalent by 1H NMR spectroscopy relative to control. The format is functional. The procedure, abridged:
(§1)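 Dithiothreitol oxidation by 30% H2O2 (3.0 eq) in CD3OD, catalysed by Se compound at 0.1 equiv. 1H NMR spectra taken right after H2O2 addition and then at set intervals. Remaining substrate derived from changes in signal integration.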

The nature of series [2]: Cytotoxicity against human DU145 cells assessed as reduction in cell viability measured after 24 hrs by SRB assay. Type of series: functional, cell-based. The settings on record: DU-145, 24 h. Summed up:
(§2)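 DU-145 cells grown in MEM with 10% FBS, glutamine and pyruvate. PNT1A cells grown in RPMI 1640 with serum. Both seeded at 6.0 x 10^3 cells/well for 24 h, then treated 24 h with graded concentrations up to 40. Triplicate, IC50 calculated.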

Series [3] in a line: Cytotoxicity against human PNT1A cells assessed as reduction in cell viability measured after 24 hrs by SRB assay. Type of series: toxicity, cell-based. The procedure, abridged: as §2
Series [4] can be described thus: Antioxidant activity assessed as H2O2 scavenging by measuring remaining dithiothreitol level at 0.1 equivalent after 5 mins by 1H NMR spectroscopy relative to control. Type of series: functional. Summed up:
as §1

Series [5] is described as follows: Cytotoxicity against human MCF7 cells assessed as reduction in cell viability measured after 24 hrs by MTT assay. Type of series: functional, cell-based. The settings on record: MCF7, 24 h. The procedure, abridged: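 MCF-7 cells grown in MEM with glutamine, non-essential amino acids, gentamycin and 10% heat-inactivated FBS at 37°C, 5% CO2. Seeded at 10^4 cells/well and left 24 h. Compounds at various concentrations or 0.1% DMSO vehicle for 24 h. MTT added for 2 h at 37°C. Formazan read at 540 nm against untreated control. Run in triplicate, IC50 reported.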
For orientation: Tetrazolium assays rely on reduction of a dye to a coloured formazan, in cell work by metabolically active cells.

The nature of series [6]: Antioxidant activity assessed as H2O2 scavenging by measuring remaining dithiothreitol level at 0.1 equivalent after 3 mins by 1H NMR spectroscopy relative to control. The format is functional. Summed up:
as §1

Series [7] is described as follows: Antioxidant activity assessed as H2O2 scavenging by measuring remaining dithiothreitol level at 0.1 equivalent after 30 mins by 1H NMR spectroscopy relative to control. Type of series: functional. The procedure, abridged: as §1
Series [8] is described as follows: Antioxidant activity assessed as H2O2 scavenging by measuring remaining dithiothreitol level at 0.1 equivalent after 60 mins by 1H NMR spectroscopy relative to control. The format is functional. Summed up: as §1
In another series the test system is DU-145. Briefly: Inhibition of Akt-phosphorylation in human DU145 cells at 40 uM measured after 0.5 to 2 hrs by Western blot analysis. The format is cell-based. Summed up: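 Cells treated with 40 μM compound for different times. Floating and attached cells lysed in Tris-HCl pH 7.5/NaCl/Triton X-100/SDS for 40 min on ice. Lysates run on 10–12% SDS-PAGE and blotted to PVDF. Primary antibody applied 1 h at room temperature, detection by ECL. p-Akt quantified by densitometry and normalised to β-actin.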
Background: In western blotting, separated proteins are transferred to a membrane and probed.

Series [9] in a line: Antiproliferative activity against human A549 cells. The format is functional, cell-based.

One may read the IC50 as the concentration that inhibits the measured activity by half.

Structures are written as SMILES. Calls of active or inactive are those of the source. The calls are words filed in the database; no cut-off is given here.

`Cn1[se]c2ccccc2c1=O`: the Activity in series [1] was determined as 35%; in series [4] it was 65%; in series [6] it was 78%; in series [7], 11%; in series [8] it was 0%. The IC50 in series [2] is 30.2 µM; in series [5], 32.7 µM. Also, the IC50 at 24 h in series [3] was more than 40 µM.

In the case of `CCCCNC(=O)c1ccccc1[Se][Se]c1ccccc1C(=O)NCCCC`, the Activity was found to be 82% in [1]; 88% in [4]; 93% in series [6]; 77% in [7]; 73% in series [8]. Besides, the IC50 is more than 40 µM in [2] and more than 500 µM in series [5].

`CC(C)CCNC(=O)c1ccccc1[Se][Se]c1ccccc1C(=O)NCCC(C)C`: the Activity in series [1] came out at 38%; in series [4], 49%; in series [6], 65%; in [7] it was 31%; in [8], 21%. Also, the IC50 is more than 40 µM in series [2] and more than 500 µM in [5].

Consider `O=C(NC1CCCCC1)c1ccccc1[Se][Se]c1ccccc1C(=O)NC1CCCCC1`, for which the Activity in series [1] is 75%; in series [4], 85%; in series [6], 92%; in [7], 65%; in series [8], 54%. The IC50 is more than 40 µM in [2] and 90 µM in [5].

Turning to `O=c1c2ccccc2[se]n1-c1ccccc1`, the Activity is 64% in series [1]; 75% in [4]; 84% in series [6]; 58% in series [7]; 52% in series [8].

As for `C=CCn1[se]c2ccccc2c1=O`, the Activity was found to be 58% in [1]; 69% in series [4]; 76% in series [6]; 53% in series [7]; 41% in series [8]. The IC50 in series [2] is 10.3 µM; in series [5], 25.7 µM. In addition, the IC50 at 24 h in [3] is more than 40 µM.

In the case of `CCCCn1[se]c2ccccc2c1=O`, the Activity in [1] worked out at 41%; in [4], 59%; in series [6], 81%; in series [7], 32%; in series [8] it was 29%. Moreover, the 50% inhibitory concentration (IC50) in series [2] worked out at 20.8 µM; in series [5] it was 13.8 µM. Moreover, the IC50 at 24 h in [3] is more than 40 µM.

Regarding `O=c1c2ccccc2[se]n1C1CCCCC1`, the Activity in series [1] turned out to be 62%; in series [4], 69%; in series [6], 75%; in series [7], 55%; in series [8] it was 44%. The IC50 in series [2] is 5.71 µM; in series [5] it was 7.31 µM. Further, the IC50 at 24 h in series [3] was more than 40 µM. In addition, the inhibition result in the series on DU-145 was “Active”.

`C=CCNC(=O)c1ccccc1[Se][Se]c1ccccc1C(=O)NCC=C`: the Activity is 12% in series [1]; 36% in series [4]; 59% in series [6]; 0% in series [7]; 0% in series [8]. Further, the IC50 in series [2] came out at 20.4 µM; in series [5] it was 125 µM.

Take `CC(C)CCn1[se]c2ccccc2c1=O`: the Activity in series [1] stood at 42%; in series [4], 58%; in [6], 77%; in series [7], 28%; in [8], 13%. Besides, the IC50 in series [2] worked out at 30.4 µM; in series [5], 29 µM. In addition, the IC50 at 24 h in series [3] is more than 40 µM. Further, the inhibition result in the series with DU-145 is “Active”.

In turn, `O=C(O)c1ccc(NC(=O)c2ccccc2[Se][Se]c2ccccc2C(=O)Nc2ccc(C(=O)O)cc2)cc1` returned an IC50 in series [9] of 20 µM.
